According to ChEMBL document CHEMBL1799944, “New 2-heterocyclyl-imidazo[2,1-i]purin-5-one derivatives as potent and selective human A3 adenosine receptor antagonists” (J Med Chem, 2011):

Experiments:
Adenosine receptor A3 [1] = molecular target: T1, Adenosine receptor A3 (Homo sapiens, UniProt P0DMS8); assay: Displacement of [3H]MRE 3008F20 from human adenosine A3 receptor expressed in CHO cells after 120 mins by scintillation spectrometry; format: cell-based
T1 sequence (P0DMS8 whole entry): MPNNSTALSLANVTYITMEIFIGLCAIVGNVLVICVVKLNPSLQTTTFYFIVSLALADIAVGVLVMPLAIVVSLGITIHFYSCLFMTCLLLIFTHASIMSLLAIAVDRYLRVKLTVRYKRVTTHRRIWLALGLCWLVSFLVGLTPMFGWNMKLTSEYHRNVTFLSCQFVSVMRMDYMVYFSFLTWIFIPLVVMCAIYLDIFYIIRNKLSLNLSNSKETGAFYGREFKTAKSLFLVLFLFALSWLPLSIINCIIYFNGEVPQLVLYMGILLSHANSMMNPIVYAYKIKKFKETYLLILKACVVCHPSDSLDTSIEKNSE
Summary of the method: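 Membranes from hA3 CHO cells (50 μg protein/assay) in 50 mM Tris HCl, 10 mM MgCl2, 1 mM EDTA pH 7.4, adenosine deaminase-treated. Incubated with 1 nM [3H]MRE 3008F20 and 6-8 ligand concentrations, 120 min at 4 °C. Nonspecific defined with 1 μM MRE 3008F20 (~25% of total). GF/B filtration, three ice-cold washes, scintillation counting. Ki via Cheng-Prusoff; geometric mean, 95% confidence limits, n = 3-6.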

Adenosine receptor A2b = molecular target: T2, Adenosine receptor A2b (Homo sapiens, UniProt P29275); assay: Antagonist activity human adenosine A2B receptor expressed in CHO cells assessed as inhibition of NECA-mediated [3H]cAMP accumulation after 150 mins by scintillation counter; format: functional, cell-based
T2 sequence (P29275 whole entry): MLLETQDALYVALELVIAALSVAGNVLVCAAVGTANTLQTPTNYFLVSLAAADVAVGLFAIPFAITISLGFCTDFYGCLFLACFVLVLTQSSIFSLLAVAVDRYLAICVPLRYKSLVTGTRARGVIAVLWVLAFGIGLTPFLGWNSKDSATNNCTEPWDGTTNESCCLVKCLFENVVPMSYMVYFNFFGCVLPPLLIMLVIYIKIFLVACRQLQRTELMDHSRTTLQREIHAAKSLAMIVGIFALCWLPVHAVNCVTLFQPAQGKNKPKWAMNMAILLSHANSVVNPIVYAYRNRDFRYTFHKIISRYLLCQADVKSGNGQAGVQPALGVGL
Summary of the method: (§1)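 Intact CHO cells expressing hA2B (1 x 10^6 cells/assay), preincubated 10 min at 37 °C in saline buffer pH 7.4 with 2 IU/mL adenosine deaminase and Ro 20-1724. Antagonism of 100 nM NECA-stimulated cAMP rise. Stopped with cold 6% TCA, ether-extracted. cAMP measured by competition binding with [3H]cAMP and beef adrenal binding protein (4 °C, 150 min), charcoal separation, scintillation counting. IC50 by sigmoid nonlinear regression, mean ± SEM.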

Adenosine receptor A1 = molecular target: T3, Adenosine receptor A1 (Homo sapiens, UniProt P30542); assay: Displacement of [3H]DPCPX from human adenosine A1 receptor expressed in CHO cells after 120 mins by scintillation spectrometry; format: cell-based
T3 sequence (P30542 whole entry): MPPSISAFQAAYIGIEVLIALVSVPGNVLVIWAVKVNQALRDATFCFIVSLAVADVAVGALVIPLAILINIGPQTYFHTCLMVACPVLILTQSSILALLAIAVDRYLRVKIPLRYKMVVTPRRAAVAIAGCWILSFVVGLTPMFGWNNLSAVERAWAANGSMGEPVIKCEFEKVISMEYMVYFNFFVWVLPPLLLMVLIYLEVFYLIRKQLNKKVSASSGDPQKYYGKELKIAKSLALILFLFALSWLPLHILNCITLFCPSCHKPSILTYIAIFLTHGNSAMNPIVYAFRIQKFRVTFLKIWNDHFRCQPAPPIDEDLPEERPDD
Summary of the method: (§2)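 hA1 CHO membranes (50 μg protein/assay) in 50 mM Tris HCl pH 7.4, pretreated with adenosine deaminase 2 UI/mL for 30 min at 37 °C. Incubated with 1 nM [3H]DPCPX plus 6-8 ligand concentrations for 120 min at 25 °C. Nonspecific binding defined with 1 μM DPCPX. Ki from IC50 by Cheng-Prusoff; geometric means with 95% confidence limits.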

Adenosine receptor A2a [2] = molecular target: T4, Adenosine receptor A2a (Homo sapiens, UniProt P29274); assay: Displacement of [3H]ZM 241385 from human adenosine A2A receptor expressed in CHO cells at <=5000 nM after 60 mins by scintillation spectrometry; format: cell-based
T4 sequence (P29274 whole entry): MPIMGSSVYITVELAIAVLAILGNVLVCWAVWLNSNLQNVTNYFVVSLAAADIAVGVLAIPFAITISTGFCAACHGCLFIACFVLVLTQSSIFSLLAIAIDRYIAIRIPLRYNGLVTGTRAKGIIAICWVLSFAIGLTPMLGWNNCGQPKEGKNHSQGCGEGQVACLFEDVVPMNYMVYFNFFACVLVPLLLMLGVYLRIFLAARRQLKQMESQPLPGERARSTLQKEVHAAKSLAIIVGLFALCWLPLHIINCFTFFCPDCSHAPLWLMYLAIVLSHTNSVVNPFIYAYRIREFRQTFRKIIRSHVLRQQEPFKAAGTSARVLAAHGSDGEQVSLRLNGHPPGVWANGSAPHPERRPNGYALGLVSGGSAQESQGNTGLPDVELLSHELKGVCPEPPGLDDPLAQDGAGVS

Adenosine receptor A3 [3] = molecular target: T1, Adenosine receptor A3; assay: Antagonist activity human adenosine A3 receptor expressed in CHO cells assessed as blockade of Cl-IB-MECA-mediated inhibition of forskolin-stimulated [3H]cAMP accumulation after 150 mins by scintillation counter; format: functional, cell-based
Summary of the method: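 hA3-expressing CHO cells (1 x 10^6 cells/assay), preincubated 10 min at 37 °C in saline buffer pH 7.4 with adenosine deaminase 2 IU/mL and Ro 20-1724. Antagonism of 100 nM Cl-IB-MECA inhibition of cAMP in presence of 1 μM forskolin. Stopped with cold TCA. cAMP by [3H]cAMP competition protein binding (4 °C, 150 min), scintillation counting. IC50 from sigmoid nonlinear regression, mean ± SEM.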

Adenosine receptor A2a [4] = molecular target: T4, Adenosine receptor A2a; assay: Displacement of [3H]ZM 241385 from human adenosine A2A receptor expressed in CHO cells after 60 mins by scintillation spectrometry; format: cell-based
[5] = molecular target: T5, Adenosine receptor A2b (Homo sapiens) (UniProt P29275); assay: Antagonist activity human adenosine A2B receptor expressed in CHO cells assessed as inhibition of NECA-mediated [3H]cAMP accumulation at =<5000 nM after 150 mins by scintillation counter; format: functional, cell-based; summary of the method: as §1
T5 sequence (whole entry): T2 sequence (P29275 whole entry)

[6] = molecular target: Adenosine receptors; A1 & A3 (Homo sapiens) (UniProt P30542+P0DMS8); assay: Ratio of Ki for human adenosine A1 receptor to Ki for human adenosine A3 receptor
[7] = molecular target: T6, Adenosine receptor A1 (Homo sapiens) (UniProt P30542); assay: Displacement of [3H]DPCPX from human adenosine A1 receptor expressed in CHO cells at =<5000 nM after 120 mins by scintillation spectrometry; format: cell-based; summary of the method: as §2
T6 sequence (whole entry): T3 sequence (P30542 whole entry)

SMILES | Ki (Adenosine receptor A3 [1]) [nM] | IC50 (Adenosine receptor A2b) [nM] | Ki (Adenosine receptor A1) [nM] | inhibition (Adenosine receptor A2a [2]) [%] | IC50 (Adenosine receptor A3 [3]) [nM] | Ki (Adenosine receptor A2a [4]) [nM] | inhibition [5] [%] | Ratio Ki [6] | inhibition [7] [%]
C=CCN1C(=O)N2C[C@@H](C)N=C2c2[nH]c(-c3cc(C)nn3C)nc21 | 5.04 | > 5000 | 2510 | 1 | 35.9 | > 5000 | 10 |  | 
C=CCN1C(=O)N2C[C@H](C)N=C2c2[nH]c(-c3cc(C)nn3C)nc21 | 6.03 | > 5000 | 1960 | 4 | 40.9 | > 5000 | 12 |  | 
CC[C@@H]1CN2C(=O)N(Cc3ccccc3)c3nc(-c4cc(C)nn4C)[nH]c3C2=N1 | 12.6 | > 5000 | 803 | 3 |  | > 5000 | 10 |  | 
CC[C@H]1CN2C(=O)N(Cc3ccccc3)c3nc(-c4cc(C)nn4C)[nH]c3C2=N1 | 13.2 | > 5000 | 545 | 4 |  | > 5000 | 13 |  | 
C=CCN1C(=O)N2C[C@@H](CC)N=C2c2[nH]c(-c3cc(OC)nn3C)nc21 | 1.46 | > 5000 | 2520 | 13 | 23.4 | > 5000 | 21 |  | 
C=CCN1C(=O)N2C[C@H](CC)N=C2c2[nH]c(-c3cc(OC)nn3C)nc21 | 2.37 | > 5000 | 1080 | 15 | 10.5 | > 5000 | 14 |  | 
COc1cc(-c2nc3c([nH]2)C2=NC(C)CN2C(=O)N3Cc2ccccc2)n(C)n1 (stereo not given) | 3.11 | > 5000 | 1900 | 1 | 27.6 | > 5000 | 11 | 610 | 
COc1cc(-c2nc3c([nH]2)C2=N[C@H](C)CN2C(=O)N3Cc2ccccc2)n(C)n1 | 2.38 | > 5000 | 2550 | 11 | 15.9 | > 5000 | 19 |  | 
COc1cc(-c2nc3c([nH]2)C2=N[C@@H](C)CN2C(=O)N3Cc2ccccc2)n(C)n1 | 2.52 | > 5000 | 1730 | 1 | 17.5 | > 5000 | 22 |  | 
C=CCN1C(=O)N2CC(C)N=C2c2[nH]c(-c3cc(C)nn3C)nc21 (racemic) | 4.56 | > 5000 | 2040 | 7 | 34.2 | > 5000 | 30 | 450 | 
C=CCN1C(=O)N2CC(CC)N=C2c2[nH]c(-c3cc(C)nn3C)nc21 (racemic) | 3.01 | > 5000 | 515 | 8 | 30.3 | > 5000 | 20 | 170 | 
Cc1cc(-c2nc3c([nH]2)C2=NC(C)CN2C(=O)N3Cc2ccccc2)n(C)n1 (racemic) | 17.2 | > 5000 | > 5000 | 1 |  | > 5000 | 8 | > 290 | 
CCC1CN2C(=O)N(Cc3ccccc3)c3nc(-c4cc(C)nn4C)[nH]c3C2=N1 (racemic) | 10.3 | > 5000 | 615 | 5 |  | > 5000 | 20 | 60 | 
C=CCN1C(=O)N2CC(CC)N=C2c2[nH]c(-c3cc(OC)nn3C)nc21 (racemic) | 1.96 | > 5000 | 1530 | 1 | 12.2 | > 5000 | 16 | 780 | 
CCC1CN2C(=O)N(Cc3ccccc3)c3nc(-c4cc(OC)nn4C)[nH]c3C2=N1 (racemic) | 3.85 | > 5000 | 405 | 9 | 20.4 | > 5000 | 22 | 105 | 
C=CCN1C(=O)N2CC(C)N=C2c2[nH]c(-c3cc(OCc4ccccc4)nn3C)nc21 (racemic) | 24.7 | > 5000 | > 5000 | 25 |  | > 5000 | 17 | 202 | 47
C=CCN1C(=O)N2CC(CC)N=C2c2[nH]c(-c3cc(OCc4ccccc4)nn3C)nc21 (racemic) | 21.5 | > 5000 | 1200 | 5 |  | > 5000 | 14 | 56 | 
CC1CN2C(=O)N(Cc3ccccc3)c3nc(-c4cc(OCc5ccccc5)nn4C)[nH]c3C2=N1 (racemic) | 44.8 | > 5000 | 2560 |  |  | 2010 | 13 | 57 | 
CCC1CN2C(=O)N(Cc3ccccc3)c3nc(-c4cc(OCc5ccccc5)nn4C)[nH]c3C2=N1 (racemic) | 39.8 | > 5000 | 1680 |  |  | 2130 | 12 | 42 | 
C=CCN1C(=O)N2CC(C)N=C2c2[nH]c(-c3cc(C)n(C)n3)nc21 (racemic) | 13.9 | > 5000 | > 5000 | 1 |  | > 5000 | 9 | > 359 | 13
C=CCN1C(=O)N2CC(C)N=C2c2[nH]c(-c3cc(OC)no3)nc21 (racemic) | 3.58 | > 5000 | > 5000 | 11 | 24.2 | > 5000 | 13 | > 1400 | 26
C=CCN1C(=O)N2CC(CC)N=C2c2[nH]c(-c3cc(OC)no3)nc21 (racemic) | 1.93 | > 5000 | 3020 |  | 14.6 | 1520 | 25 |  | 
CCC1CN2C(=O)N(Cc3ccccc3)c3nc(-c4cc(OC)no4)[nH]c3C2=N1 (racemic) | 2.71 | > 5000 | 485 | 12 | 25.3 | > 5000 | 18 |  | 
